PMC9623233 (Clinical Cancer Research, 2022)

Columns and labels:
[1] = ref previous unpublished trial Eudra CT 2009-012933-31; cited from earlier work
[2] = system: high-grade serous ovarian cancer; assay: Antitumor activity: RECIST v1.1 response and time on treatment; assay type: in vivo, human
[3] = system: α-FR–overexpressing preclinical model; assay: Combination of CT900 and PARP inhibition, growth inhibition; assay type: cell-based; details: Supplementary Fig. S3
[4] = CT900 plasma pharmacokinetics, noncompartmental analysis; assay type: in vivo, human; details: Cycle 1 Day 1; for AUC(0-t) / Cmax / clearance / Tmax / Vd: human, plasma, iv
How it was run: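 Test compound was given intravenously, weekly (1–6 mg/m2) or every 2 weeks (2–12 mg/m2). Plasma concentration–time data were analysed noncompartmentally for AUClast, AUC∞, AUC0–24, Cmax, Tmax, t1/2, λz, clearance and Vss. Summaries are geometric mean with CV%, arithmetic mean and median.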

## C#CCN(c1ccc(C(=O)N[C@@H](CCC(=O)N[C@H](CCC(=O)O)C(=O)O)C(=O)O)cc1)[C@H]1CCc2cc3nc(CO)[nH]c(=O)c3cc21 [CT900, N-[4-[2-propyn-1-yl[(6S)-4,6,7,8-tetrahydro-2-(hydroxymethyl)-4-oxo-3H-cyclopenta [g]quinazolin-6-yl]amino]benzoyl]-l-gamma-glutamyl-D-glutamic acid]
[1]
  Median cumulative dose at which pulmonary toxicity occurred: 162 mg/m^2
[2]; 6 mg/m^2/q2Wk, medium and high α-FR, 0/9
  RECIST v1.1 response rate: 0%
[2]; 12 mg/m^2/q2Wk, medium and high α-FR, 5/25
  Patients who received treatment for ≥16 weeks: 20%
[2]; 12 mg/m^2/q3Wk, medium and high α-FR, 1/5
  RECIST v1.1 response rate: 20%
[2]; dose escalation cohort, high-grade serous ovarian cancer, 4 of 11
  Partial responses: 36.4%
[2]; expansion cohorts, regardless of α-FR status, 14/64
  Overall response rate (ORR): 21.9%
[3]
  Effect of combination of CT900 and PARP inhibition: synergistic growth inhibition
[4]; 1 mg/m^2 i.v., Geometric Mean, N 3
  HL Lambda_z: 6.1 h
[4]; 1 mg/m^2 i.v., Mean, N 3
  HL Lambda_z: 6.7 h
[4]; 1 mg/m^2 i.v., Median, N 3
  HL Lambda_z: 7.5 h
[4]; 1 mg/m^2 i.v., Range, N 3
  HL Lambda_z: 3.2 to 9.4 h
[4]; 2 mg/m^2 i.v., Geometric Mean, N 4
  HL Lambda_z: 11.8 h
[4]; 2 mg/m^2 i.v., Mean, N 4
  HL Lambda_z: 12.6 h
[4]; 2 mg/m^2 i.v., Median, N 4
  HL Lambda_z: 11.3 h
[4]; 2 mg/m^2 i.v., Range, N 4
  HL Lambda_z: 7.5 to 20.0 h
[4]; 6 mg/m^2 i.v., Mean, N 1
  HL Lambda_z: 19.9 h
[4]; 12 mg/m^2 i.v., Geometric Mean, N 5
  HL Lambda_z: 28.1 h
[4]; 12 mg/m^2 i.v., Mean, N 5
  HL Lambda_z: 28.7 h
[4]; 12 mg/m^2 i.v., Median, N 5
  HL Lambda_z: 26.5 h
[4]; 12 mg/m^2 i.v., Range, N 5
  HL Lambda_z: 23.0 to 41.0 h
[4]; 1 mg/m2, AUC0-24, 1 mg/m^2 i.v., Mean, N 3
  AUC(0-t): 1650 ng·h/mL
[4]; 1 mg/m2, AUC0-24, 1 mg/m^2 i.v., Median, N 3
  AUC(0-t): 1620 ng·h/mL
[4]; 1 mg/m2, AUC0-24, 1 mg/m^2 i.v., Range, N 3
  AUC(0-t): 1020 to 2330 ng·h/mL
[4]; 1 mg/m2, AUClast, 1 mg/m^2 i.v., Mean, N 3
  AUC(0-t): 1650 ng·h/mL
[4]; 1 mg/m2, AUClast, 1 mg/m^2 i.v., Median, N 3
  AUC(0-t): 1620 ng·h/mL
[4]; 1 mg/m2, AUClast, 1 mg/m^2 i.v., Range, N 3
  AUC(0-t): 1020 to 2330 ng·h/mL
[4]; 1 mg/m2, C max, 1 mg/m^2 i.v., Mean, N 3
  Cmax: 402 ng/mL
[4]; 1 mg/m2, C max, 1 mg/m^2 i.v., Median, N 3
  Cmax: 401 ng/mL
[4]; 1 mg/m2, C max, 1 mg/m^2 i.v., Range, N 3
  Cmax: 374 to 432 ng/mL
[4]; 1 mg/m2, Cl, 1 mg/m^2 i.v., Mean, N 3
  clearance: 20.3 mL/min
[4]; 1 mg/m2, Cl, 1 mg/m^2 i.v., Median, N 3
  clearance: 20.8 mL/min
[4]; 1 mg/m2, Cl, 1 mg/m^2 i.v., Range, N 3
  clearance: 10.4 to 29.7 mL/min
[4]; 1 mg/m2, T max, 1 mg/m^2 i.v., Mean, N 3
  Tmax: 1 h
[4]; 1 mg/m2, T max, 1 mg/m^2 i.v., Median, N 3
  Tmax: 1 h
[4]; 1 mg/m2, T max, 1 mg/m^2 i.v., Range, N 3
  Tmax: 1 h
[4]; 1 mg/m2, Vss, 1 mg/m^2 i.v., Mean, N 3
  Vd: 7.59 L
[4]; 1 mg/m2, Vss, 1 mg/m^2 i.v., Median, N 3
  Vd: 6.75 L
[4]; 1 mg/m2, Vss, 1 mg/m^2 i.v., Range, N 3
  Vd: 6.71 to 9.32 L
[4]; 2 mg/m2, AUC0-24, 2 mg/m^2 i.v., Mean, N 4
  AUC(0-t): 4890 ng·h/mL
[4]; 2 mg/m2, AUC0-24, 2 mg/m^2 i.v., Median, N 4
  AUC(0-t): 4730 ng·h/mL
[4]; 2 mg/m2, AUC0-24, 2 mg/m^2 i.v., Range, N 4
  AUC(0-t): 2520 to 7590 ng·h/mL
[4]; 2 mg/m2, AUClast, 2 mg/m^2 i.v., Mean, N 4
  AUC(0-t): 6860 ng·h/mL
[4]; 2 mg/m2, AUClast, 2 mg/m^2 i.v., Median, N 4
  AUC(0-t): 6050 ng·h/mL
[4]; 2 mg/m2, AUClast, 2 mg/m^2 i.v., Range, N 4
  AUC(0-t): 2520 to 12800 ng·h/mL
[4]; 2 mg/m2, C max, 2 mg/m^2 i.v., Mean, N 4
  Cmax: 746 ng/mL
[4]; 2 mg/m2, C max, 2 mg/m^2 i.v., Median, N 4
  Cmax: 759 ng/mL
[4]; 2 mg/m2, C max, 2 mg/m^2 i.v., Range, N 4
  Cmax: 613 to 855 ng/mL
[4]; 2 mg/m2, Cl, 2 mg/m^2 i.v., Mean, N 4
  clearance: 11.2 mL/min
[4]; 2 mg/m2, Cl, 2 mg/m^2 i.v., Median, N 4
  clearance: 8.72 mL/min
[4]; 2 mg/m2, Cl, 2 mg/m^2 i.v., Range, N 4
  clearance: 4.07 to 23.4 mL/min
[4]; 2 mg/m2, T max, 2 mg/m^2 i.v., Mean, N 4
  Tmax: 0.9 h
[4]; 2 mg/m2, T max, 2 mg/m^2 i.v., Median, N 4
  Tmax: 1 h
[4]; 2 mg/m2, T max, 2 mg/m^2 i.v., Range, N 4
  Tmax: 0.5 to 1.1 h
[4]; 2 mg/m2, Vss, 2 mg/m^2 i.v., Mean, N 4
  Vd: 8.52 L
[4]; 2 mg/m2, Vss, 2 mg/m^2 i.v., Median, N 4
  Vd: 7.41 L
[4]; 2 mg/m2, Vss, 2 mg/m^2 i.v., Range, N 4
  Vd: 6.53 to 12.7 L
[4]; 6 mg/m2, AUC0-24, 6 mg/m^2 i.v., Mean, N 1
  AUC(0-t): 15100 ng·h/mL
[4]; 6 mg/m2, AUClast, 6 mg/m^2 i.v., Mean, N 1
  AUC(0-t): 25600 ng·h/mL
[4]; 6 mg/m2, C max, 6 mg/m^2 i.v., Mean, N 1
  Cmax: 2030 ng/mL
[4]; 6 mg/m2, Cl, 6 mg/m^2 i.v., Mean, N 1
  clearance: 7.67 mL/min
[4]; 6 mg/m2, T max, 6 mg/m^2 i.v., Mean, N 1
  Tmax: 1 h
[4]; 6 mg/m2, Vss, 6 mg/m^2 i.v., Mean, N 1
  Vd: 12 L
[4]; 12 mg/m2, AUC0-24, 12 mg/m^2 i.v., Geometric Mean, N 5
  AUC(0-t): 46900 ng·h/mL
[4]; 12 mg/m2, AUC0-24, 12 mg/m^2 i.v., Mean, N 5
  AUC(0-t): 47200 ng·h/mL
[4]; 12 mg/m2, AUC0-24, 12 mg/m^2 i.v., Median, N 5
  AUC(0-t): 45400 ng·h/mL
[4]; 12 mg/m2, AUC0-24, 12 mg/m^2 i.v., Range, N 5
  AUC(0-t): 42300 to 58600 ng·h/mL
[4]; 12 mg/m2, AUClast, 12 mg/m^2 i.v., Geometric Mean, N 5
  AUC(0-t): 85900 ng·h/mL
[4]; 12 mg/m2, AUClast, 12 mg/m^2 i.v., Mean, N 5
  AUC(0-t): 87600 ng·h/mL
[4]; 12 mg/m2, AUClast, 12 mg/m^2 i.v., Median, N 5
  AUC(0-t): 83500 ng·h/mL
[4]; 12 mg/m2, AUClast, 12 mg/m^2 i.v., Range, N 5
  AUC(0-t): 68700 to 123000 ng·h/mL
[4]; 12 mg/m2, C max, 12 mg/m^2 i.v., Geometric Mean, N 5
  Cmax: 5100 ng/mL
[4]; 12 mg/m2, C max, 12 mg/m^2 i.v., Mean, N 5
  Cmax: 5130 ng/mL
[4]; 12 mg/m2, C max, 12 mg/m^2 i.v., Median, N 5
  Cmax: 4830 ng/mL
[4]; 12 mg/m2, C max, 12 mg/m^2 i.v., Range, N 5
  Cmax: 4460 to 6010 ng/mL
[4]; 12 mg/m2, Cl, 12 mg/m^2 i.v., Geometric Mean, N 5
  clearance: 3.45 mL/min
[4]; 12 mg/m2, Cl, 12 mg/m^2 i.v., Mean, N 5
  clearance: 3.6 mL/min
[4]; 12 mg/m2, Cl, 12 mg/m^2 i.v., Median, N 5
  clearance: 3.68 mL/min
[4]; 12 mg/m2, Cl, 12 mg/m^2 i.v., Range, N 5
  clearance: 2.1 to 5.05 mL/min
[4]; 12 mg/m2, T max, 12 mg/m^2 i.v., Geometric Mean, N 5
  Tmax: 1 h
[4]; 12 mg/m2, T max, 12 mg/m^2 i.v., Mean, N 5
  Tmax: 1 h
[4]; 12 mg/m2, T max, 12 mg/m^2 i.v., Median, N 5
  Tmax: 1 h
[4]; 12 mg/m2, T max, 12 mg/m^2 i.v., Range, N 5
  Tmax: 1 h
[4]; 12 mg/m2, Vss, 12 mg/m^2 i.v., Geometric Mean, N 5
  Vd: 7.59 L
[4]; 12 mg/m2, Vss, 12 mg/m^2 i.v., Mean, N 5
  Vd: 7.62 L
[4]; 12 mg/m2, Vss, 12 mg/m^2 i.v., Median, N 5
  Vd: 7.33 L
[4]; 12 mg/m2, Vss, 12 mg/m^2 i.v., Range, N 5
  Vd: 6.99 to 9.06 L
